# Screening data as filed in PubChem BioAssay.
# DNA FID counter = counter-screen for HCV NS3 helicase inhibitors: DNA intercalator displacement | inhibition, % at 7.9 µM | AID 1845 | DNA fluorescent intercalator displacement, fluorescence | hit rate 0.17% among 290,000; in the data active = inhibition above about 37%;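 note: 0% = vehicle and 100% = reference compound; higher means more ethidium bromide displaced from hairpin DNA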
# SR-BI HDL uptake = mouse SR-BI HDL lipid transfer inhibition | inhibition, % at 12.5 µM | Q61009 | ldlA[mSR-BI] CHO cells, DiI-HDL uptake fluorescence, 3 h | AID 488896 | hit rate 0.96% among 320,000;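 active = mean replicate inhibition of at least 70% and a set share of replicates each scoring 70 or more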;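 note: 0% = median of neutral control wells and 100% = median of positive control wells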
# ANO1 activ = activates or potentiates the mouse TMEM16A chloride channel. Q8BHY3. HEK293 TMEM16A/YFP-H148Q/I152L, iodide quench fluorescence; active compounds read low. B-score at 10 µM. hit rate 0.3% among 340,000;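 active = fluorescence-ratio B-score plate-corrected deviation score at least 3 library SD below zero, with starting fluorescence score within 5 deviations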;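 note: channel opened by trigger with iodide after compound preincubation; score built on the fluorescence ratio of max minus min over baseline; more negative score means more quench and so TMEM16A activation or potentiation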
# Target sequence (Q8BHY3 whole entry, looked up): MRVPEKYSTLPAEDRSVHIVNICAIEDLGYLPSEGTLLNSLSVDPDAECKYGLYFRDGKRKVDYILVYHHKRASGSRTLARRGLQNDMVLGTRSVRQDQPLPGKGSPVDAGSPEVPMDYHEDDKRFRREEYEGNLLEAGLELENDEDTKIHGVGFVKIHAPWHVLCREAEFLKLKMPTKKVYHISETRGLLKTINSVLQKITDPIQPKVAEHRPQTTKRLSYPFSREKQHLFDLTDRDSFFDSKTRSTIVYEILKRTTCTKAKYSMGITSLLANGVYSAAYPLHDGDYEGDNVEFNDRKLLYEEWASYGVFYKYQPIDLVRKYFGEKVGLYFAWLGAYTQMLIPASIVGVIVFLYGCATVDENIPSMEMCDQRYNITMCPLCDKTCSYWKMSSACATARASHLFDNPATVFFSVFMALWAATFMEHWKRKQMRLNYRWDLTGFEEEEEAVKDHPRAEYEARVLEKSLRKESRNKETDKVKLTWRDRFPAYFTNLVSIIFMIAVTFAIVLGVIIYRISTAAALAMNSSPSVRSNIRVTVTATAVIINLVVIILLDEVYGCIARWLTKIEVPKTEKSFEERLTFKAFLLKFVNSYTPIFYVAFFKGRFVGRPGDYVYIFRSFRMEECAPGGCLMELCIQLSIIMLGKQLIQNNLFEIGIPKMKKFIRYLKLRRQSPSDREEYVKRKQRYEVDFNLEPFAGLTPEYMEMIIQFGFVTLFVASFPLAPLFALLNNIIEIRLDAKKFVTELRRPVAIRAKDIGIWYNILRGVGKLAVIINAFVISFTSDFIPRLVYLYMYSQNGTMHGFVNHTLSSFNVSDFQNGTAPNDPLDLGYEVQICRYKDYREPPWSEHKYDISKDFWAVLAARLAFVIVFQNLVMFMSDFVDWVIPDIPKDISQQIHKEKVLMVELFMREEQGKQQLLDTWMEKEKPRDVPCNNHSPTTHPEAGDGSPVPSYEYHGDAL
# TMEM16A inh = mouse TMEM16A channel inhibition, primary screen; normalized B-score (activity score, 25-100; higher = stronger inhibition) at 10 µM; Q8BHY3; hit rate 1.2% among 310,000; AID 588511; HEK293 TMEM16A/YFP iodide influx fluorescence, ionomycin;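 active = ratio plate-corrected score three or more library SD toward inhibition, starting fluorescence score within five deviations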;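 note: score derived from kinetic fluorescence span divided by baseline fluorescence per well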
# Kir21 inh = Kir2.1 (mouse) channel inhibition. AID 1672. hit rate 0.85% among 310,000. B-score at 10 µM. HEK293-Kir2.1, FluxOR thallium flux fluorescence; active compounds read low. P35561;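 active = fluorescence ratio B-score at or below minus 3 SD of library scores, with starting-brightness B-score within 2 SD, cut at about -4.2 in these data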;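 note: channel flux triggered by added potassium and thallium sulfate stimulus; B-score of peak minus minimum fluorescence over baseline after thallium stimulus; more negative B-score means stronger Kir2.1 block with less thallium influx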
# SR-BI uptake up = activators of SR-BI mediated HDL lipid uptake. CHO ldlA[mSR-BI] cells, DiI-HDL uptake fluorescence, 3 h; 100 = double the neutral-control signal. activation, % at 12.5 µM. hit rate 0.096% among 320,000;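 active = mean replicate activation of at least 60% and every replicate at or above 60%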;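 note: 0% = median plate neutral-control signal and 100% = twice that signal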
#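 Material – SR-BI-overexpressing, LDLR-lacking CHO cells · Medium – BSA-supplemented, HEPES-buffered Ham's F12, pH 7.4 · Doses – single concentration · Times – compound with DiI-HDL co-incubation, 3 h at 37 °C · Measured by – bottom-read fluorescence, 550/595 nm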
# The depositor's hits bear a star; i = inactive; . = not tested or not shown. Shown are actives, neighbours in structure and some others; about 3% of the full set was active somewhere.
SMILES,DNA FID counter,SR-BI HDL uptake,ANO1 activ,TMEM16A inh,Kir21 inh,SR-BI uptake up
Cc1ccc(C)c2sc(NC(=O)c3ccc(N4CCCCC4)c([N+](=O)[O-])c3)nc12,0,71*,i,i,0.86,-71
CN(C(=O)c1ccc(NC(=O)Cc2cccc(NC(=O)C3CCN(C(=O)CCc4ccccc4)CC3)c2)cc1)C1CCCC1,.,71*,i,.,.,-71
O=C(c1cccc(C(=O)N2CCN(Cc3ccccc3)CC2)c1)N1CCN(Cc2ccccc2)CC1,-31,-14,i,25*,-1.8,14
CCN(CC)S(=O)(=O)c1ccc2oc(C(=O)Nc3ccc(OC)cc3OC)c(C)c2c1,-4,77*,i,i,-1.3,-77
Cc1cc(NC(=O)c2sc(Nc3cccc(C(F)(F)F)c3)nc2N)no1,-3,56,i,i,-0.04,-56
O=C(CNCCc1ccc(Cl)cc1)Nc1ccc(C(=O)N2CCCCC2)cc1,22,43,i,i,-2.2,-43
COc1ccc(-c2[nH]ncc2N=Nc2ccccc2)cc1,-7,61,i,i,-0.83,-61
Cc1cccc(N2CCN(C(=S)Nc3ccc4nc(N5CCN(C)CC5)cc(C)c4c3)CC2C)c1 (stereo unspecified),47*,.,i,i,1.3,.
Cc1cccc(NC(=O)C(=O)NCCc2c[nH]c3ccccc23)c1C,-1,-4,-5.6*,i,-0.78,4
COc1ccc(-c2cc(C(F)(F)F)nc(SCC(=O)NCCN3CCOCC3)n2)cc1OC,-5,59,i,i,0.43,-59
O=C1/C(=C\c2cccc([N+](=O)[O-])c2O)SC(=S)N1Cc1ccccc1,17,.,i,100*,2.8,.
COc1ccc(-c2nn(-c3ccccc3)cc2/C=C/C(=O)OCC(=O)Nc2ccc(C#N)cc2)cc1,-9,87*,i,i,1.9,-87
COc1cc(-c2n[nH]c(=S)n2C(C)c2ccccc2)cc(OC)c1OC (stereo unspecified),-37,-5,i,i,-4.3*,5
O=C1CSC(c2ccccc2F)N1c1cc(Cl)ccc1O (stereo unspecified),-8,-11,i,i,-6*,11
Nc1ccc(C23CC4CC(CC(CO)(C4)C2)C3)cc1,-4,-3,i,i,-0.02,3
CC(C)N(CCCNC(=O)C1CCN(C(=O)c2cc3sccc3n2C)CC1)Cc1ccccc1,28,5,i,i,-0.85,.
CCOc1cccc(/C=N/NC(=O)c2cc(-c3cccn3C)n[nH]2)c1O,-14,104*,i,i,-0.07,-104
N#CCSc1ccccc1NC(=O)CN1C(=O)C(=O)N(Cc2ccccc2)C1=O,.,-14,i,.,.,14
Cc1ccc(CNC(=O)CN(c2ccc(Cl)cc2)S(C)(=O)=O)cc1,-21,.,i,i,-0.8,.
Cc1nn(-c2ccccc2)c(C)c1/C=N/NC(=O)c1cc(-c2ccc(Cl)s2)[nH]n1,-3,53,i,i,-0.08,-53
O=C1NC2(CCCCCC2)C(=O)N1Cc1ccccc1F,-10,-3,i,i,0.51,3
Cc1ccc(C2(c3noc(CN(C)CCCN4CCOCC4)n3)CCCC2)cc1,-2,.,.,i,-1.6,.
O=C(c1ccncc1)N1N=C(c2ccc(Br)cc2)CC1c1ccccc1O (stereo unspecified),-38,75*,i,i,0.28,-75
O=C(O)c1ccccc1NC(=S)NC(=O)c1sc2ccccc2c1Cl,-3,-10,i,i,-0.98,10
CN(C(=O)C(Cl)Cl)c1ccc(OC(=O)c2ccco2)cc1,-8,-6,i,i,-4.7*,6
CCOC(=O)CN1C(=O)N(CC(=O)OCC)C(c2ccccc2)(c2ccccc2)C1=O,-38,-30,i,i,-0.76,30
COc1ccc(-c2sc3ccccc3c2/C=C/c2ccc(OC)c(OC)c2)cc1,.,82*,i,.,.,-82
O=C(COC(=O)c1cc(S(=O)(=O)Nc2ccccc2Cl)ccc1O)Nc1nc2ccccc2s1,-7,-12,-42*,.,.,12
